pIC50, pKd: −log10 of the molar value. Read-outs that look alike come from different tables or passages of the source. Each block holds one molecule with its values, some of them ahead of it.
Tests used:
[1] = target: p300 CH1 (Homo sapiens) (UniProt Q09472); details: cited from earlier work
[2] = cited from earlier work
[3] = target: CH1 domain of p300 (Homo sapiens, UniProt Q09472); assay: Fluorescence-based assay for release of Zn; assay type: biochemical; details: high basal levels of Zn(II), poorer resolution
CH1 domain of p300, sequence (Q09472 331-417 limits assumed): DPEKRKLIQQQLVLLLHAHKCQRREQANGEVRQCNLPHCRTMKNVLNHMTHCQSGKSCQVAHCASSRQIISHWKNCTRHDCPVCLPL

[4] = target: T1, catalytic domain of KDM4A (Homo sapiens, UniProt O75164); assay: Fluorescence-based; assay type: biochemical; details: FluoZin-3 dye measures unbound zinc; ebselen positive control
T1 sequence (O75164 142-308 limits assumed): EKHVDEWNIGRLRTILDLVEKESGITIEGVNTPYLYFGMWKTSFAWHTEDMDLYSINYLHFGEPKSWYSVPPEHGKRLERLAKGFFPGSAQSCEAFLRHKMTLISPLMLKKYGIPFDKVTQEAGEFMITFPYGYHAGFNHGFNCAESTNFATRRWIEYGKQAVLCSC

[5] = system: HeLa cell
[6] = target: HIF-1α (785-826)/p300 CH1 domain (323-423) (Homo sapiens, UniProt Q09472); assay: ELISA competition assay for disrupting HIF-1α/p300 binding; details: read-out: IC50, HIF-1α/p300 interaction, 1% DMSO
HIF-1α (785-826)/p300 CH1 domain (323-423), sequence (Q09472 323-423): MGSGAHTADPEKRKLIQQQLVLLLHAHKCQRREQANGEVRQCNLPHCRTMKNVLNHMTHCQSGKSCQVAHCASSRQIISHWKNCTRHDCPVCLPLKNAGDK
Procedure, shortened: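 Assay wells held 1% DMSO. Each determination ran in triplicate and is reported with ±SD.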

[7] = Stability of ninhydrin adduct in aqueous buffer monitored by 1H NMR; assay type: physicochemical; details: after one hour, pH 8, D2O, 10 mM phosphate buffer
[8] = system: HeLa cell; assay: HeLa cell viability assay; details: after 48 h

HIF-1α C-TAD, sequence (Q16665 783-826): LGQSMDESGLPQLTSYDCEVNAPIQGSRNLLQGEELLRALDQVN
p300 CH1 (Homo sapiens), sequence (Q09472 331-417): as the sequence (Q09472 331-417 limits assumed) above

Molecule: HIF-1α C-TAD (from UniProt Q16665)
pKd [1]: 8.15

Molecule: O=C1c2ccccc2C(=O)c2ccccc21 [compound 7, anthraquinone]
half wave potential (E1/2) [2]: -1.26 V

Molecule: O=C(NN1C(=O)c2ccccc2C1=O)c1ccccc1 [compound 21, N-(1,3-Dioxoisoindolin-2-yl)benzamide]
cytotoxicity in HeLa cell viability assay [5]: not cytotoxic

Molecule: O=C1C=CC(=O)c2ccccc21 [compound 8, naphthoquinone]
Zn(II) ion release from CH1 domain of p300 [3]: dose- and time-dependent increases in fluorescence
cytotoxicity in HeLa cell viability assay [8]: significant dose-dependent cytotoxicity
half wave potential (E1/2) [2]: -1.03 V
Zn(II) ion ejection from KDM4A [4]: caused Zn(II) ion loss

Continued, in another order:

Zn(II) ion ejection from KDM4A [4]: caused Zn(II) ion loss
Molecule: O=C1c2ccccc2C(=O)C1(O)O [compound 23, ninhydrin]
Zn(II) ion release from CH1 domain of p300 [3]: dose- and time-dependent increases in fluorescence
cytotoxicity in HeLa cell viability assay [5]: significant dose-dependent cytotoxicity

pIC50 [6]: ~4.00
Molecule: c1ccc(SSc2ccccn2)nc1 [compound 13, Dipyridyldisulfide]

Zn(II) ion ejection from KDM4A [4]: caused Zn(II) ion loss
Molecule: O=C(NC1(O)C(=O)c2ccccc2C1=O)c1cccnc1 [compound 16, N-(2-Hydroxy-1,3-dioxo-2,3-dihydro-1H-inden-2-yl)nicotinamide]

hydrolysis to picolinamide and ninhydrin 23 [7]: 80%
Molecule: O=C(NC1(O)C(=O)c2ccccc2C1=O)c1ccccn1 [compound 5, N-(2-Hydroxy-1,3-dioxo-2,3-dihydro-1H-inden-2-yl)picolinamide]
